Calls of active or inactive are those of the source. No cut-off for these calls is given here.
Columns and labels:
[1] = biological target: T1, DNA topoisomerase 2-alpha (Homo sapiens, UniProt P11388); assay: Inhibition of DNA topoisomerase 2alpha-mediated pBR322 DNA cleavage at 50 uM by SDS-PAGE
In short: (§1)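 Topoisomerase IIα (150 ng) with 80 ng pBR322 and 0.5 mM ATP in pH 8.0 Tris/KCl/NaCl/MgCl2/glycerol buffer. Drug added last from DMSO. Incubated 10 min at 37°C, quenched with SDS/EDTA, then proteinase K 30 min at 55°C. Linear DNA resolved on a 1.2% agarose ethidium bromide gel against a HindIII-linearised pBR322 marker.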

[2] = biological target: T1, DNA topoisomerase 2-alpha; assay: Ratio of etoposide IC50 to IC50 for drug against human DNA topoisomerase 2alpha-mediated decatenation of kinetoplast plasmid DNA by fluorescent plate reader
[3] = biological target: T1, DNA topoisomerase 2-alpha; assay: Inhibition of DNA topoisomerase 2alpha-mediated pBR322 DNA cleavage at 100 uM by SDS-PAGE; in short: as §1
[4] = biological target: T1, DNA topoisomerase 2-alpha; assay: Inhibition of DNA topoisomerase 2alpha in human K562 cells assessed as protein-DNA covalent complex formation at 80 uM by scintillation counting; assay type: cell-based
In short: (§2)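 K562 or K/VP.5 cells prelabelled 24 h with [3H]thymidine and [14C]leucine. Cells held at 1.5×10^6/ml in HEPES-buffered saline-glucose pH 7.4 and exposed to compound for 60 min at 37°C in the dark. Protein-DNA complexes precipitated with SDS/KCl after lysis and DNA shearing, and counted by scintillation. 3H normalised to 14C protein.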

[5] = biological target: T1, DNA topoisomerase 2-alpha; assay: Inhibition of DNA topoisomerase 2alpha in human K-VP.5 cells assessed as decrease in protein-DNA covalent complex formation at 80 uM by scintillation counting; assay type: cell-based; in short: as §2
[6] = biological target: T1, DNA topoisomerase 2-alpha; assay: Inhibition of DNA topoisomerase 2alpha in human K562 cells assessed as protein-DNA covalent complex formation under UV irradiation by scintillation counting; assay type: cell-based
In short: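 Radiolabelled K562 cells (1.5×10^6/ml, pH 7.4 buffer) given compound (2.5–20 μM), then irradiated or not at 365 nm for 5 min from 16 mm. Incubated 60 min at 37°C in the dark. SDS/KCl-precipitated protein-DNA complexes measured by scintillation, with 3H normalised to 14C. Nine experiments on different days. Paired t-tests of UV versus no UV at each concentration.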

[7] = biological target: T1, DNA topoisomerase 2-alpha; assay: Inhibition of DNA topoisomerase 2alpha-mediated pBR322 DNA cleavage at 20 uM by SDS-PAGE
[8] = test system: K562; assay: Cytotoxicity against human K562 cells after 72 hrs by MTS assay; assay type: functional, cell-based; conditions: K562, 72 h
In short: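 K562 cells in αMEM with 10% fetal calf serum, 37°C, 5% CO2. Exponentially growing cells seeded at 6000/well. Compound added from DMSO stock (final DMSO 0.5% v/v), continuous exposure for 72 h. MTS added for a further 3 h and absorbance read. Three replicates per concentration. IC50 from a four-parameter logistic fit.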

[9] = biological target: T1, DNA topoisomerase 2-alpha; conditions: K562, 25 uM
[10] = biological target: T1, DNA topoisomerase 2-alpha; conditions: K562, 50 uM
[11] = biological target: T1, DNA topoisomerase 2-alpha; conditions: 50 uM

T1 sequence (P11388 whole entry): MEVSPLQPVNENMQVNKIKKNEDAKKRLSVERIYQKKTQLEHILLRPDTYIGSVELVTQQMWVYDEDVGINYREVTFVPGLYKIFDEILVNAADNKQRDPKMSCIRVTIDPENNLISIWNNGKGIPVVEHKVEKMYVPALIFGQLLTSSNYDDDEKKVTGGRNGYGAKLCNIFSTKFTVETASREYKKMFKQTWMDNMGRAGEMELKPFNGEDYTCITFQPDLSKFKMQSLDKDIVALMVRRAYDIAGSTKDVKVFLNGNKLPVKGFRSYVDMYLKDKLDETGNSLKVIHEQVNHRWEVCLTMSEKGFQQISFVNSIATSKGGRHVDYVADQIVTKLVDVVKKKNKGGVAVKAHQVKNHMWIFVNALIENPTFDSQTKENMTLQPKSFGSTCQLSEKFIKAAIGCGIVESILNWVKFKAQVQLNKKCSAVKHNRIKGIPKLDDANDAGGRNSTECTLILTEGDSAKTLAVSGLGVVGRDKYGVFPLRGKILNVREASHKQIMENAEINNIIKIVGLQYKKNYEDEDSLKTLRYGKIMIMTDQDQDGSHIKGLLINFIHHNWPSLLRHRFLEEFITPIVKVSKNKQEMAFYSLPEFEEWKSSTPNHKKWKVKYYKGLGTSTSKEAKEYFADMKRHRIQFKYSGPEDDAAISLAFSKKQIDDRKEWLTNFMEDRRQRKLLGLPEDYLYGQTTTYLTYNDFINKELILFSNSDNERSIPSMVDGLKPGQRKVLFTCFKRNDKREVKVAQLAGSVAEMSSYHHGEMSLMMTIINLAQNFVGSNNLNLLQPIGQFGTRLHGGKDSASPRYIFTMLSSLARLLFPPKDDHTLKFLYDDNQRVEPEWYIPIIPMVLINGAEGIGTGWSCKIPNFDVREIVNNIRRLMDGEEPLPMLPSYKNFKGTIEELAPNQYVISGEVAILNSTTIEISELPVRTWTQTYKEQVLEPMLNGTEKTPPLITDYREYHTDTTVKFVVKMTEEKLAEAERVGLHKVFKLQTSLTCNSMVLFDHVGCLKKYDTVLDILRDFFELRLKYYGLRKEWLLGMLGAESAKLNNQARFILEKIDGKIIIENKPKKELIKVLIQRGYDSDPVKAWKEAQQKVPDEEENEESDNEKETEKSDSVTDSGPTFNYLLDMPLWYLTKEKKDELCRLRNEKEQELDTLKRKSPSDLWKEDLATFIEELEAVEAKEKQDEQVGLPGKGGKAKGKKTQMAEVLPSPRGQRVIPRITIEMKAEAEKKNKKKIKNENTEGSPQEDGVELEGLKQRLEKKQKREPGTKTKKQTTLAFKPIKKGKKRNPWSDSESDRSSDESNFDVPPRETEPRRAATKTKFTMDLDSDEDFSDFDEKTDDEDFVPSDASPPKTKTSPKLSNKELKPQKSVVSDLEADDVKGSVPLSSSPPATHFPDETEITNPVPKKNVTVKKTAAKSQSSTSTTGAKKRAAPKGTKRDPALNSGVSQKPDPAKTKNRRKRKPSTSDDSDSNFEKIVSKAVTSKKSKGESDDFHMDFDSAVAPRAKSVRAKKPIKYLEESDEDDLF

Row | Compound | inhibition [1] | Ratio IC50 [2] | inhibition [3] | inhibition [4] | inhibition [5] | inhibition [6] | inhibition [7] | IC50 [8] [nM] | inhibition [9] | inhibition [10] | inhibition [11]
1 | CC[C@@]1(O)C(=O)OCc2c1cc1n(c2=O)Cc2cc3ccccc3nc2-1 | 40% |  |  |  |  |  |  |  |  |  | 
2 | COc1cc([C@@H]2c3cc4c(cc3[C@@H](NC(=O)c3ccc(C5(C(F)(F)F)N=N5)cc3)[C@H]3COC(=O)[C@H]23)OCO4)cc(OC)c1O [DIAZIRINE] | Active | 2 | Active | Active | Active | Dose-dependent effect | inactive |  |  |  | 
3 | COc1cc([C@@H]2c3cc4c(cc3[C@@H](O[C@@H]3O[C@@H]5CO[C@@H](C)O[C@H]5[C@H](O)[C@H]3O)[C@H]3COC(=O)[C@H]23)OCO4)cc(OC)c1O [ETOPOSIDE] |  |  | Active |  |  |  | inactive | 420 | inactive | Active | Active

— ChEMBL document CHEMBL1157724 (Bioorg Med Chem, 2010)
